Assay: Toxicity liver stage against HepG2, at 10uM
Type: cell-based
Parameters: test concentration 10 uM, cell line HepG2-A16-CD81EGFP
Conditions: human, HepG2-A16-CD81EGFP cells; read-out: INHIBITION
Procedure, shortened: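 Uninfected HepG2-A16-CD81EGFP cells, 3 × 10^3 per well, 1536-well, plated on prespotted compound at 10 μM final, parasite-free screening media added to match infected plates; puromycin 10 μM positive, DMSO 0.5% negative; run in parallel with 48 h PbLuc assay at 37 °C, 5% CO2; viability by CellTiter-Glo luminescence, normalized to controls.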

Structure (SMILES)	cytotoxicity at 10 µM [%]
NC(=O)[C@H]1CCCN(c2nccc(-c3ccncc3)n2)C1	-5.03
COCCC(=O)NCc1ccc(-c2ccccc2C(=O)O)cn1	1.92
CCC(C(=O)NCc1ccn(-c2ccc(F)cc2)n1)N1CCCC1=O (stereo not given)	-5.63
CCc1ccsc1C(=O)N1CCCN(Cc2nccn2CC)CC1	1.84
CCC[C@H]1CN(CCS(C)(=O)=O)C[C@@H]1NC(=O)c1ccn(C)n1	5.83
O=C(N1CCCC(n2cncn2)C1)C1(c2cccc(F)c2)CCCC1 (stereo not given)	3.39
CCCc1cc(C(=O)NC2CCCCNC2=O)[nH]n1 (stereo not given)	0.828
Cc1ccc(C)n1C(C)C(=O)N1CCCN(Cc2cscn2)CC1 (stereo not given)	-8.36
c1ccc2c(c1)SCCC2NCc1ccc(N2CCOCC2)cc1 (stereo not given)	-4.86
CCn1c(CC2CCN(C(=O)c3ccnn3C)CC2)n[nH]c1=O	-51.1
Cc1nc(-c2ncc(C(=O)NCCNc3ncccc3C)c(O)n2)cs1	-0.153
COc1ccc([C@@H]2CN(c3cc(C(=O)O)ccn3)C[C@H]2N(C)C)cc1	10.3
COCc1nc(CNc2cc(C)nc(-c3ccccc3)n2)no1	7.06
O=C(C(c1ccc(F)cc1)N1CCCCC1)N1CCn2cncc2C1 (stereo not given)	-0.628
O=C(CC1Cn2ncnc2NC1=O)Nc1ccccc1 (stereo not given)	6.11
Cc1cnc(N2C[C@H]3CCCC(N(C)Cc4ccccn4)[C@H]3C2)nc1 (stereo not given in full)	-104
O[C@@H]1CN(Cc2ccc(F)c(F)c2)CC[C@H]1NCc1ccccn1	3.85
Cc1ccn(-c2ccnc(N3CCN(c4ncccn4)CC3)n2)n1	13.4
N#Cc1cc(NC(=O)c2ccccc2)ccc1N1CCC(O)CC1	-9.55
Cc1cnn(C2CN(CC(=O)NCC3(c4ccccc4)CC3)C2)c1	-10.9
COc1ccc(SC(C)C(=O)N2CCC(C(N)=O)CC2)cc1 (stereo not given)	2.28
Cc1cc(C(=O)N2CCCC(Cn3cc(C4CC4)nn3)C2)nc(C)n1 (stereo not given)	-0.916

Structure (SMILES)	cytotoxicity at 10 µM [%]
Cc1cc(C2CCCN2C(=O)NCc2cccnc2)on1 (stereo not given)	0.458
Cc1nc(Nc2cnccn2)cc(C2CCN(c3ncccn3)C2)n1 (stereo not given)	-19.5
O=C(Cn1nc(C(F)(F)F)c(Cl)c1C1CC1)NN1CCOCC1	5.01
COC[C@@]12CCO[C@@H]1CCN(C(=O)Cc1ccccc1C)C2	2.05
COc1c(CNCc2ccccc2CO)c(C)nn1C	1.04
O=C(O)C(c1ccc2c(c1)OCCO2)N1CCSCC1 (stereo not given)	1.38
O=C(O)[C@@H]1CN(C(=O)c2ccc3[nH]nnc3c2)C[C@H]1c1cccc(F)c1	-8.66
Fc1ccc(C(CNc2ccncn2)N2CCCC2)cc1 (stereo not given)	15.9
CC1=N[C@@]2(CC[C@@H]3CN(C(=O)Nc4ccc(F)cc4)C[C@@H]32)C(=O)N1C	8.1
CCCN1CCC(CC(=O)NCc2cc(C)nn2C)CC1	-12.4
CN(C)C(=O)C1CCc2nnc(C(C)(C)C)n21 (stereo not given)	3.13
CNc1ncc(CN(C)Cc2cc3n(n2)CCNC3)cn1	-5.71
C[C@]1(O)CN(CCO)CC[C@@H]1Oc1cccc(F)c1	-6
Cc1ccc(C)c(C(=O)N2CCN(C(=O)Cc3ccccn3)CC2)c1	-15.1
CCC[C@@H]1CN(Cc2ccccc2SC)C[C@H]1NC(C)=O	-5.73
COc1cc(C)ccc1C(=O)N1CCC2(CCC(=O)N(C(C)C)C2)CC1	3.76
CN(Cc1nc(-c2ccccc2)c[nH]1)C(=O)NCC(=O)NC(C)(C)C	13.4
Cc1[nH]c2ccccc2c1-c1ccnc(NC[C@H](O)CO)n1	8.9
CN(C)CC1CN(Cc2nnc(C(C)(C)C)o2)CCO1 (stereo not given)	-4.17
Cc1ncnc(N2CCCN(c3nc4ccccc4s3)CC2)c1C	55.5
CCc1ccsc1C(=O)N1CCN(CC(N)=O)CC1	-1.1
CCOCCNC(=O)c1cccnc1N1CCCC1c1ccccn1 (stereo not given)	4.65

Structure (SMILES)	cytotoxicity at 10 µM [%]
c1cnc(-c2nc(CN3CCN(CC4CC4)CC3)cs2)nc1	-10.1
Cc1ccc(C2CN(Cc3cccc4[nH]ccc34)CCO2)nc1 (stereo not given)	-35.6
CS(=O)(=O)CCCN(CCCO)C1CCc2ccccc21 (stereo not given)	-10.4
COCc1nc(C(=O)NS(=O)(=O)c2ccc(OC)c(C)c2)cs1	1.06
Cc1noc(C)c1CC(=O)OCc1nc(N)c2ccccc2n1	6.83
CNC(=O)CS(=O)(=O)Cc1coc(-c2cccc(F)c2)n1	1.28
CN(Cc1ccccc1Cl)C(=O)c1cc(CN2CCC(O)CC2)on1	0.0227
CCc1nn(C)c2[nH]nc(NC(=O)c3cccnc3OCC(C)C)c12	3.94
Cc1nc(C)n(CC2CCCN(Cc3cc(C#N)ccc3F)C2)n1 (stereo not given)	-18.3
CC(C)CCOCCNC(=O)Nc1ccc(F)c(C(N)=O)c1	-11.6
O=C(c1cc(C2CC2)[nH]n1)N1CCCC(n2cncn2)C1 (stereo not given)	-6
CCCN1CCC(NN2CCN(C)CC2)CC1	-2.38
CCN(C(=O)COC)C(c1ccc(Cl)cc1)c1ccccn1 (stereo not given)	-9.7
COc1cccc(-c2ccnc3nc(N4CCCCC4)[nH]c(=O)c23)c1	7.97
Cc1ncsc1CN1C[C@@H]2COC[C@]2(CNC(=O)c2ccccc2)C1	-2.39
Cc1ccc(CN2CCc3ncnc(C4CC4)c3CC2)s1	4.63
CC(C)(C)CN(CCO)C(=O)Nc1cccc(N2CCNC2=O)c1	-17.2
CCc1cc(C(=O)N2CC[C@@H](c3ccc4ccccc4c3)[C@H](O)C2)[nH]n1	3.46
C=Cn1ncc(CN2CCC(c3ncc(Cl)cc3S(C)(=O)=O)CC2)c1C	6.29
COC(=O)c1cc2c(OC)c(C)c(OC)cc2[nH]1	-12.8
CSC(C)(C)CNC(=O)NC1CCN(CC(F)F)CC1	-5.12
CCN(Cc1ccoc1)C(=O)c1cc(C)c(C)c(S(N)(=O)=O)c1	-1.69

Structure (SMILES)	cytotoxicity at 10 µM [%]
CCC(CC)NC(=O)Cn1cc(C(N)=O)c(-c2ccccc2)n1	-6.87
CC(NC(=O)CSCC#N)c1cccc(Cl)c1 (stereo not given)	-3.06
CN(Cc1ncc(-c2ccccc2)o1)CC1CCCN1c1cccnn1 (stereo not given)	3.75
CCCN1CCC(NC(=O)c2ccnc(SCC)c2)CC1	-4.14
CCS(=O)(=O)N1CCN(C(=O)c2ccc(Cn3cc(Br)cn3)cc2)CC1	-2.61
CC(Nc1ccn(Cc2ccccn2)n1)C(=O)NC(C)(C)C (stereo not given)	-2.08
CN(Cc1cc[nH]n1)C(=O)c1ccc2c(c1)nc(N1CC[C@H](O)C1)n2C	4.43
COc1ccccc1OCC(=O)NCC(O)(c1cccs1)C1CC1 (stereo not given)	-5
O=C(CC1CN(Cc2ccccc2)CCO1)Nc1ccccc1F (stereo not given)	-2.05
COc1ccccc1OCCNS(=O)(=O)N1CCOCC1	9.37
CCc1ccccc1NC(=O)N1CCn2cnc(COC)c2C1	-11.8
CCS(=O)(=O)N1CC[C@H]2C(=O)N(Cc3cccnc3)CCO[C@H]2C1	-80.4
CCN(CC1CCOC1)S(=O)(=O)Cc1cc(Cl)ccc1OC (stereo not given)	3.1
CCOCCCNC(=O)c1cn(C(C)(C)C)c2ncccc12	2.05
Cc1oc(C)c(C(=O)NCc2cccnc2)c1C	5.19
CNC(=O)N1CCOCC1c1c(C)nn(C)c1C (stereo not given)	-7.11
O=C(Nc1ccccc1F)N1CCN(Cc2noc(C3CC3)n2)CC1	-0.144
CCc1ncnc2c1CCN(C(=O)c1ccncc1F)CC2	-88.5
Cc1ccc(CN(C)C(=O)CN2CCCCC2Cn2cncn2)o1 (stereo not given)	0.508
CN(C)CCN1C(=O)CCC12CCCN(C(=O)N(C)C)CC2 (stereo not given)	4.56
O=C(Cc1ccsc1)N1CCC(O)(CN2CCc3ccccc3C2)C1 (stereo not given)	-7.27
O=C1CC2(CCN(C(=O)c3ccccn3)C2)Nc2ccccc2N1 (stereo not given)	10.9

Structure (SMILES)	cytotoxicity at 10 µM [%]
CNC(=O)[C@@H](c1ccccc1F)N1CCC[C@H]1C(=O)NC1CCCC1	0.344
CCOCCNC(=O)c1cnc(Sc2nccn2C)c(Cl)c1	-44.6
O=C(c1ccccn1)N1C[C@H]2CC[C@@H](C1)N(C(=O)CCc1ccsc1)C2	-12.7
c1ccc(-c2noc(CCNC3CCOC4(CCOCC4)C3)n2)nc1 (stereo not given)	-6.5
COCCN1C(=O)[C@@H]2CC[C@H]1CN(c1ncccn1)C2	7.01
O=C1NCC2(CCCN(C(=O)c3ccc4c(c3)CCCO4)CC2)O1 (stereo not given)	-19.7
CN1C[C@H]2CNC[C@@]2(C(=O)N2CCN(c3ncccc3C#N)CC2)C1	2.12
Cn1cc(C(=O)N2CC[C@@H]3[C@@H]2CCN3Cc2ccncc2)cn1	-75.3
CO[C@H]1COCCN(C(=O)c2ccno2)C1	2.42
CN(C)c1ncnc2c1CCN(C(=O)CN1CCCCC1)C2	-0.747
CN(C)c1cc(C(=O)N2CCCN(Cc3nccn3C)CC2)ccn1	-1.56
Cc1ccc(N2CCCN(C(=O)c3c(C)oc(C)c3C)CC2)nn1	5.46
O=C(NC[C@]12COC[C@H]1CN(Cc1ccco1)C2)c1ccccc1	-2.53
Cc1cccn2cc(CN3CCCC(c4ccn[nH]4)C3)nc12 (stereo not given)	-5.95
Cc1nsc(N2CCN(C(=O)Nc3cccc(C#N)c3)CC2)n1	-18.7
CS(=O)(=O)N1CC(c2nc(N)ncc2-c2ccc(F)cc2)C1	-3.49
Cc1noc(NC(=O)c2ccc(OC(F)(F)F)cc2)n1	33.5
C1CC(c2nnc(CN3CCCC3c3noc(C4CC4)n3)o2)C1 (stereo not given)	-7.77
CS(=O)(=O)Cc1noc(CN2CCc3c(Cl)cccc3C2)n1	-4.07
C=Cn1ncc(CN2C[C@@H]3CCCN3C[C@H]2Cc2ccccc2)c1C	-18.5
CN(C)c1cc(CNC(=O)Nc2nncs2)ccn1	-20.5
Cc1nc2c(c(NCc3nc4ccccc4s3)n1)CCNCC2	-37.8

Reference: ChEMBL document CHEMBL4513216, “Probing the Open Global Health Chemical Diversity Library for Multistage-Active Starting Points for Next-Generation Antimalarials” (ACS Infect Dis, 2020)
